Series [1] deals with T1, MAO-A (Homo sapiens, UniProt P21397).
T1 sequence (P21397 whole entry): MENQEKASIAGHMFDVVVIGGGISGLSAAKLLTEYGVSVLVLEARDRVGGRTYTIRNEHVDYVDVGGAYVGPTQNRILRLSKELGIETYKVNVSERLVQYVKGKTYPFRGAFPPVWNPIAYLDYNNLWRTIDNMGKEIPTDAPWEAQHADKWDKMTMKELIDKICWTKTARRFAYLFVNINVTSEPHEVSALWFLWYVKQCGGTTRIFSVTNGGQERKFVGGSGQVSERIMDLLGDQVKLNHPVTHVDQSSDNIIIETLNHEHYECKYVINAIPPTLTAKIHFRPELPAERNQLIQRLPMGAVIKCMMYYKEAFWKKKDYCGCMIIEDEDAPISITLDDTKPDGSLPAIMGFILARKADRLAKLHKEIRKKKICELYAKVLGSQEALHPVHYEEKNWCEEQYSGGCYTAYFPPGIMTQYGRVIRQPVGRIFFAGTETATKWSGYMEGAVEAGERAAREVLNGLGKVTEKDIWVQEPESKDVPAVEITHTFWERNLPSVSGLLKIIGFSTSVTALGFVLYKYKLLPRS
The series can be described thus: Inhibition of recombinant human MAO-A assessed as reduction of H2O2 production from oxidative deamination of tyramine at 10 uM preincubated for 2 hrs followed by substrate addition. The following applies: probe tyramine. In outline: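 Purified recombinant human MAO-A (tyramine substrate) or MAO-B (benzylamine substrate) was preincubated with compound for 2 h. Percent inhibition was calculated against vehicle and enzyme-free controls.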

Series [2] has as its system Mus musculus. The series can be described thus: Toxicity in C57BL/6 mouse assessed as mortality at 3 to 60 mg/kg, po qd administered 15 days starting 1 day prior to bleomycin instillation. It is filed as organism-based. As to conditions: in vivo. In outline:
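Male C57BL/6 mice, 6 to 7 weeks old. Lung fibrosis induced by a single oropharyngeal bleomycin dose (1.5 U/kg). Compound given orally once daily at 3, 10, 30 or 60 mg/kg for 15 days, starting 1 day before bleomycin. Mortality and body weight loss monitored; lungs taken at day 14 post-bleomycin.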

Series [3] can be described thus: Cmax in C57BL/6 mouse lung at 30 mg/kg, po by LC-MS/MS analysis. It is filed as ADME, organism-based. Further details: dose 30 mg/kg, route oral. The method in brief:
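Normal C57BL/6 mice, n = 3 per time point, received a single oral 30 mg/kg dose formulated in 0.5% methylcellulose.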

Series [4] deals with T2, Amine oxidase [copper-containing] 3 (Homo sapiens) (UniProt Q16853).
T2 sequence (whole entry): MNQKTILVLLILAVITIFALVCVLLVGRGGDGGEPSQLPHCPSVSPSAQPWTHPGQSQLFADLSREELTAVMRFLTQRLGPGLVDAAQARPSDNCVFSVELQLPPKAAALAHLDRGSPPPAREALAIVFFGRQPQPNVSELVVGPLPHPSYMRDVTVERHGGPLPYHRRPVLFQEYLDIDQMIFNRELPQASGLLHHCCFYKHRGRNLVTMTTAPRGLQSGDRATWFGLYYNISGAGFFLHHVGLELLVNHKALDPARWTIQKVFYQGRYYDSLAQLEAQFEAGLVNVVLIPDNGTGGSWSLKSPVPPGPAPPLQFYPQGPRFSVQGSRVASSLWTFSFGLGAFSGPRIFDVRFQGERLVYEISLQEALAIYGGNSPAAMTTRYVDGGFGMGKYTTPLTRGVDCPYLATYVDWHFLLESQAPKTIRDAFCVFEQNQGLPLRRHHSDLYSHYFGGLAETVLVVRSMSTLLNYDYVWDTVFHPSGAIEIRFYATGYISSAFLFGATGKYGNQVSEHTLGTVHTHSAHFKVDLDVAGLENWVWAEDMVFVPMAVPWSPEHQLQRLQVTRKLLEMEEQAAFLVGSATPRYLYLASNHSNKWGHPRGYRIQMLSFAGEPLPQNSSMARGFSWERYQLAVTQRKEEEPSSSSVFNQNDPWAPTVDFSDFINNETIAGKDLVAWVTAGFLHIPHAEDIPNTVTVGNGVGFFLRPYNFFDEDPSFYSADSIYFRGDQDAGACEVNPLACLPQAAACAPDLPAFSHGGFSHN
The series can be described thus: Inhibition of SSAO in human plasma assessed as reduction of H2O2 production from oxidative deamination of benzylamine at 10 uM preincubated for 2 hrs followed by substrate addition measured every 2 mins for 1 hr by amplex red reagent-based fluorescence assay relative to control. The method in brief: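 Endogenous SSAO in human plasma was the enzyme source and benzylamine the substrate. After a 2 h preincubation with compound, percent inhibition was calculated relative to a vehicle control and to a control containing 1 μM of the known SSAO inhibitor PXS-4681A.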

The target of series [5] is T3, Lysyl oxidase homolog 2 (Homo sapiens) (UniProt Q9Y4K0).
T3 sequence (whole entry): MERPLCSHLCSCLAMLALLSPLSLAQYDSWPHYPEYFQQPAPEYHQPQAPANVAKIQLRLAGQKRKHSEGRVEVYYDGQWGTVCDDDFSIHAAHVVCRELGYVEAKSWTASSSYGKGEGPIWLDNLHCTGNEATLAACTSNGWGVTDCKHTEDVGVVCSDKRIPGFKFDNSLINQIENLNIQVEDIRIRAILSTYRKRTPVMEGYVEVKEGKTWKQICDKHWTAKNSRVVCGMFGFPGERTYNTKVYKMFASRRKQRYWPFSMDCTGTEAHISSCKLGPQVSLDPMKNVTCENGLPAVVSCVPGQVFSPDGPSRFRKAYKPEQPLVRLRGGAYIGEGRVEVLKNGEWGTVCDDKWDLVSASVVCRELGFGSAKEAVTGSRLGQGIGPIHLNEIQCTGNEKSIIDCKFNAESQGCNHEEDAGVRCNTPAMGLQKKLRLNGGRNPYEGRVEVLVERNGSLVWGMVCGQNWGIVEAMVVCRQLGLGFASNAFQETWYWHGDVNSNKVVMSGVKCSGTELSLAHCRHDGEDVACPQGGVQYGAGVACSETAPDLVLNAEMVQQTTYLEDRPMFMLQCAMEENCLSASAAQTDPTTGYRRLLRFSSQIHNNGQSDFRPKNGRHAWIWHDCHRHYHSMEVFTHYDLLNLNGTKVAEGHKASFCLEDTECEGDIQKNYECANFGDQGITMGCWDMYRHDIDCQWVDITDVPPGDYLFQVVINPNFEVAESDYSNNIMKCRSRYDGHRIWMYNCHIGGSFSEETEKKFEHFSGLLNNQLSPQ
The series can be described thus: (§1) Inhibition of recombinant human LOXL2 expressed in human whole blood assessed as reduction of H2O2 production from oxidative deamination of DAP preincubated for 2 hrs followed by substrate addition measured every 2 mins for 1 hr by amplex red reagent-based fluorescence assay.

The target in series [6] is T4, Lysyl oxidase homolog 2 (Homo sapiens, UniProt Q9Y4K0).
T4 sequence (Q9Y4K0 whole entry): T3 sequence (whole entry)
The description is as §1.

Series [7] has as its target T3, Lysyl oxidase homolog 2 (Homo sapiens). The series can be described thus: Irreversible inhibition of human LOXL2 assessed as catalytic activity preincubated for 2 hrs followed by substrate addition measured every 2 mins for 1 hr by amplex red reagent-based fluorescence assay relative to control. Further details: concentration or dose not given beside the values.

One may read the inhibition as the drop in the measured response relative to a control, in per cent. By Cmax is commonly meant the peak of the concentration-time curve. One may read the IC90 as the concentration at which the effect reaches the 90% level. A word on the IC50: it is the concentration at which inhibition is half-maximal.

Consider `Cl.NCc1cc(Oc2cccc(C(=O)N3C[C@@H](O)[C@H](F)C3)c2)nc(C(F)(F)F)c1` (racemic), for which, in series [1], the inhibition at 2 h, 10 µM is under 10%. Besides, the Activity entry in series [2] is “Non-Toxic”. The compound also displayed a Cmax in series [3] of 21 µM. In addition, the inhibition in series [4] amounted to 16%; in series [7], 97%. Moreover, in series [5], the IC90 worked out at 5.4 µM. Besides, in series [6], the IC50 was 0.87 µM.
